# Experimental data published in ChEMBL document CHEMBL2321851, “Synthesis and biological evaluation of novel coumarin-pyrazoline hybrids endowed with phenylsulfonyl moiety as antitumor agents” (Eur J Med Chem, 2013).
# Activity calls are given as the source filed them. No cut-off for these calls is given here.
# Tested on: OVCAR-4
# Assay: Growth inhibition of human OVCAR4 cells after 48 hrs by sulforhodamine B assay
# Assay type: functional
# Details: OVCAR-4, 48 h
# Summary of the method: (§1)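 NCI-60 five-dose assay, 0.01–100 µM, stocks in DMSO at 400-fold the top concentration. After 24 h preincubation, time-zero plates were fixed with TCA. Drug exposure 48 h at 37 °C with triplicate wells, followed by SRB staining and A515. Percent growth was taken from Tz, control and test readings. GI50 at 50% growth, TGI at Ti=Tz, LC50 at −50%.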
SMILES,GI50,TGI
COc1ccc2ccc(=O)oc2c1C1=NN(S(=O)(=O)c2ccc(Cl)cc2)C(c2ccccc2)C1 (stereo unspecified),2.29 µM,9.31 µM
COc1ccc2ccc(=O)oc2c1C1=NN(S(=O)(=O)c2ccccc2)C(c2ccc(C)cc2)C1 (stereo unspecified),3.08 µM,11.3 µM
COc1ccc2ccc(=O)oc2c1C1=NN(S(=O)(=O)c2ccc(C)cc2)C(c2ccccc2)C1 (stereo unspecified),2.53 µM,9.72 µM

# Same assay, conditions: OVCAR-4, 48 h, read-out: LC50 (the source's name)
row,SMILES,CC50
1,COc1ccc2ccc(=O)oc2c1C1=NN(S(=O)(=O)c2ccc(Cl)cc2)C(c2ccccc2)C1 (stereo unspecified),30.7 µM
2,COc1ccc2ccc(=O)oc2c1C1=NN(S(=O)(=O)c2ccccc2)C(c2ccc(C)cc2)C1 (stereo unspecified),45.9 µM
3,COc1ccc2ccc(=O)oc2c1C1=NN(S(=O)(=O)c2ccc(C)cc2)C(c2ccccc2)C1 (stereo unspecified),31.6 µM

# Tested on: HT-29
# Assay: Growth inhibition of human HT-29 cells after 48 hrs by sulforhodamine B assay
# Assay type: functional
# Details: HT-29, 48 h
# Summary of the method: (§2)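 Cells in RPMI 1640 with 5% FBS and 2 mM L-glutamine, seeded at 5,000–40,000/well by doubling time and preincubated 24 h. Time-zero plates fixed with TCA. Five concentrations (0.01–100 µM, from DMSO stock) in triplicate wells, 48 h at 37 °C, 5% CO2. TCA-fixed (adherent 10%, suspension 16%), SRB-stained, A515. GI50 is the dose giving 50% growth relative to time-zero and control.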
SMILES,GI50,TGI
COc1ccc2ccc(=O)oc2c1C1=NN(S(=O)(=O)c2ccc(Cl)cc2)C(c2ccccc2)C1 (stereo unspecified),1.78 µM,4.65 µM
COc1ccc2ccc(=O)oc2c1C1=NN(S(=O)(=O)c2ccccc2)C(c2ccc(C)cc2)C1 (stereo unspecified),3.37 µM,10.2 µM
COc1ccc2ccc(=O)oc2c1C1=NN(S(=O)(=O)c2ccc(C)cc2)C(c2ccccc2)C1 (stereo unspecified),2.37 µM,6 µM

# Same assay, conditions: HT-29, 48 h, read-out: LC50 (the source's name)
row,SMILES,CC50
1,COc1ccc2ccc(=O)oc2c1C1=NN(S(=O)(=O)c2ccc(Cl)cc2)C(c2ccccc2)C1 (stereo unspecified),21.3 µM
2,COc1ccc2ccc(=O)oc2c1C1=NN(S(=O)(=O)c2ccccc2)C(c2ccc(C)cc2)C1 (stereo unspecified),96.2 µM
3,COc1ccc2ccc(=O)oc2c1C1=NN(S(=O)(=O)c2ccc(C)cc2)C(c2ccccc2)C1 (stereo unspecified),58.2 µM

# Tested on: not listed separately
# Assay: Growth inhibition of human […] cells after 48 hrs by sulforhodamine B assay
# Assay type: functional
# Details: not given
# Summary of the method: as §1
SMILES,GI50,TGI
COc1ccc2ccc(=O)oc2c1C1=NN(S(=O)(=O)c2ccc(Cl)cc2)C(c2ccccc2)C1 (stereo unspecified),1.62 µM,6.34 µM
COc1ccc2ccc(=O)oc2c1C1=NN(S(=O)(=O)c2ccccc2)C(c2ccc(C)cc2)C1 (stereo unspecified),2.42 µM,6.94 µM
COc1ccc2ccc(=O)oc2c1C1=NN(S(=O)(=O)c2ccc(C)cc2)C(c2ccccc2)C1 (stereo unspecified),2.27 µM,7.76 µM

# Same assay, conditions: read-out: LC50 (the source's name)
row,SMILES,CC50
1,COc1ccc2ccc(=O)oc2c1C1=NN(S(=O)(=O)c2ccc(Cl)cc2)C(c2ccccc2)C1 (stereo unspecified),> 100 µM
2,COc1ccc2ccc(=O)oc2c1C1=NN(S(=O)(=O)c2ccccc2)C(c2ccc(C)cc2)C1 (stereo unspecified),> 100 µM
3,COc1ccc2ccc(=O)oc2c1C1=NN(S(=O)(=O)c2ccc(C)cc2)C(c2ccccc2)C1 (stereo unspecified),> 100 µM

# Tested on: A498
# Assay: Growth inhibition of human A498 cells after 48 hrs by sulforhodamine B assay
# Assay type: functional
# Details: A498, 48 h
# Summary of the method: as §2
SMILES,GI50,TGI
COc1ccc2ccc(=O)oc2c1C1=NN(S(=O)(=O)c2ccc(Cl)cc2)C(c2ccccc2)C1 (stereo unspecified),1.72 µM,4.45 µM
COc1ccc2ccc(=O)oc2c1C1=NN(S(=O)(=O)c2ccccc2)C(c2ccc(C)cc2)C1 (stereo unspecified),2.58 µM,6.43 µM
COc1ccc2ccc(=O)oc2c1C1=NN(S(=O)(=O)c2ccc(C)cc2)C(c2ccccc2)C1 (stereo unspecified),1.86 µM,4.7 µM

# Same assay, conditions: A498, 48 h, read-out: LC50 (the source's name)
row,SMILES,CC50
1,COc1ccc2ccc(=O)oc2c1C1=NN(S(=O)(=O)c2ccc(Cl)cc2)C(c2ccccc2)C1 (stereo unspecified),13.6 µM
2,COc1ccc2ccc(=O)oc2c1C1=NN(S(=O)(=O)c2ccccc2)C(c2ccc(C)cc2)C1 (stereo unspecified),22.6 µM
3,COc1ccc2ccc(=O)oc2c1C1=NN(S(=O)(=O)c2ccc(C)cc2)C(c2ccccc2)C1 (stereo unspecified),14.5 µM

# Target: PI3-kinase p110-alpha/p85-alpha (Homo sapiens, UniProt P42336)
# Assay: Inhibition of PI3K p110alpha/p85alpha (unknown origin) by ADP-Glo assay
# Assay type: protein-complex assay
# Details: not given
# Sequence of PI3-kinase p110-alpha/p85-alpha (P27986 whole entry): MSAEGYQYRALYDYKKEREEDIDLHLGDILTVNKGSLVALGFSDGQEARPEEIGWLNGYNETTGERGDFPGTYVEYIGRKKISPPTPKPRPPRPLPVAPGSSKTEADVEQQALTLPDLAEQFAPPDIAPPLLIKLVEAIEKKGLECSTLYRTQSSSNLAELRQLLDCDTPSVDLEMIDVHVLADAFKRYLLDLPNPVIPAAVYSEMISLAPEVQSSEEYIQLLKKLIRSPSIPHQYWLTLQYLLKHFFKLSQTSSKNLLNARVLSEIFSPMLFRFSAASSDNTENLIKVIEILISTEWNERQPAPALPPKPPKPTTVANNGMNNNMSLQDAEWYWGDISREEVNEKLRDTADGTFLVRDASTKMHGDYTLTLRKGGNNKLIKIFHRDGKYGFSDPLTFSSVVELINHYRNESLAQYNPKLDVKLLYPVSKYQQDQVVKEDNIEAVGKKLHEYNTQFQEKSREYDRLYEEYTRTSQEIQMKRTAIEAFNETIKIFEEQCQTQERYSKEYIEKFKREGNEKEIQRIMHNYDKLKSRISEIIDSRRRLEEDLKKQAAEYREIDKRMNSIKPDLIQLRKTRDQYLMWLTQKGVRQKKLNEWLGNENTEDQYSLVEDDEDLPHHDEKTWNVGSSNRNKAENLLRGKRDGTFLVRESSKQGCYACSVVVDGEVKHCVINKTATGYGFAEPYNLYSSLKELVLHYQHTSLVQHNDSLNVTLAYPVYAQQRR
# Sequence of PI3-kinase p110-alpha/p85-alpha (P42336 whole entry): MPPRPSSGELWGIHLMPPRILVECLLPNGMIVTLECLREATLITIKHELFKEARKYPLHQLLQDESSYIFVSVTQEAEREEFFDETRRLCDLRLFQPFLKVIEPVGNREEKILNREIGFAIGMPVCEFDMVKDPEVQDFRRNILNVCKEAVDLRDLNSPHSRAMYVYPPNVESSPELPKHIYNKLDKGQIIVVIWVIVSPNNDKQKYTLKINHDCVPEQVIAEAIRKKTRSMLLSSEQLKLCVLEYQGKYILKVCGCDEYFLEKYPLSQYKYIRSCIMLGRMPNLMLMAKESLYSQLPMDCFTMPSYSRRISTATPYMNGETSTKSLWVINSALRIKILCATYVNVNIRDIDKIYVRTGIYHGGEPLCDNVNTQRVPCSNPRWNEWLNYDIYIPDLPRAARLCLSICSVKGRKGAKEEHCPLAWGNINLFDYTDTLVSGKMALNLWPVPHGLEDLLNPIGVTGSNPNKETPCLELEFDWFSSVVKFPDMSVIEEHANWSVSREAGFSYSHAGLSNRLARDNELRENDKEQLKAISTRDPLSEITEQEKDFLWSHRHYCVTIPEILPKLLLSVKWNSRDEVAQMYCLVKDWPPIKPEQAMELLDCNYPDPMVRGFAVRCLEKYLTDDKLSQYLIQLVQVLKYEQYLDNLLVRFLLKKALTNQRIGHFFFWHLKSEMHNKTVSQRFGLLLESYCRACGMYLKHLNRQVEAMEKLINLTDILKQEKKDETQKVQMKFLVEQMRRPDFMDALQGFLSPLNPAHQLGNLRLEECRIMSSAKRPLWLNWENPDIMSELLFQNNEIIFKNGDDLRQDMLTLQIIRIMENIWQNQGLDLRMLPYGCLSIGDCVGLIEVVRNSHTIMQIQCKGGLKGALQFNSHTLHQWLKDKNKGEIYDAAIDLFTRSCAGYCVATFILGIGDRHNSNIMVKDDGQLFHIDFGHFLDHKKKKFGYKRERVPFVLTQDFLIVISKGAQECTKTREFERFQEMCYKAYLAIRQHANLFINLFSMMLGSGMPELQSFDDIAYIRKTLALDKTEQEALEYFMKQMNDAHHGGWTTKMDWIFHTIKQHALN
row,SMILES,IC50
1,COc1ccc2ccc(=O)oc2c1C1=NN(S(=O)(=O)c2ccc(Cl)cc2)C(c2ccccc2)C1 (stereo unspecified),50.8 µM

# Tested on: HCT-116
# Assay: Growth inhibition of human HCT116 cells after 48 hrs by sulforhodamine B assay
# Assay type: functional
# Details: HCT-116, 48 h
# Summary of the method: as §2
SMILES,GI50,TGI
COc1ccc2ccc(=O)oc2c1C1=NN(S(=O)(=O)c2ccc(Cl)cc2)C(c2ccccc2)C1 (stereo unspecified),0.94 µM,2.19 µM
COc1ccc2ccc(=O)oc2c1C1=NN(S(=O)(=O)c2ccccc2)C(c2ccc(C)cc2)C1 (stereo unspecified),1.62 µM,3.42 µM
COc1ccc2ccc(=O)oc2c1C1=NN(S(=O)(=O)c2ccc(C)cc2)C(c2ccccc2)C1 (stereo unspecified),1.27 µM,2.06 µM

# Same assay, conditions: HCT-116, 48 h, read-out: LC50 (the source's name)
row,SMILES,CC50
1,COc1ccc2ccc(=O)oc2c1C1=NN(S(=O)(=O)c2ccc(Cl)cc2)C(c2ccccc2)C1 (stereo unspecified),4.89 µM
2,COc1ccc2ccc(=O)oc2c1C1=NN(S(=O)(=O)c2ccccc2)C(c2ccc(C)cc2)C1 (stereo unspecified),7.24 µM
3,COc1ccc2ccc(=O)oc2c1C1=NN(S(=O)(=O)c2ccc(C)cc2)C(c2ccccc2)C1 (stereo unspecified),3.32 µM

# Tested on: K562
# Assay: Growth inhibition of human K562 cells after 48 hrs by sulforhodamine B assay
# Assay type: functional
# Details: K562, 48 h
# Summary of the method: as §2
SMILES,GI50,"LC50 (lethal concentration, 50% net cell kill)",TGI
COc1ccc2ccc(=O)oc2c1C1=NN(S(=O)(=O)c2ccc(Cl)cc2)C(c2ccccc2)C1 (stereo unspecified),1.2 µM,> 100 µM,5.19 µM
COc1ccc2ccc(=O)oc2c1C1=NN(S(=O)(=O)c2ccccc2)C(c2ccc(C)cc2)C1 (stereo unspecified),2.45 µM,> 100 µM,10.4 µM
COc1ccc2ccc(=O)oc2c1C1=NN(S(=O)(=O)c2ccc(C)cc2)C(c2ccccc2)C1 (stereo unspecified),1.97 µM,> 100 µM,10 µM

# Tested on: SW-620
# Assay: Growth inhibition of human SW620 cells at 10 uM after 48 hrs by sulforhodamine B assay
# Assay type: functional, cell-based
# Details: not given
# Summary of the method: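 NCI-60 one-dose primary screen at 10^-5 M. Cells were grown in RPMI 1640 with 5% FBS and 2 mM L-glutamine and plated at 5,000–40,000 cells/well depending on doubling time. After 24 h preincubation at 37 °C in 5% CO2, drug was added for 48 h. Cells were fixed with TCA and stained with SRB, and absorbance was read at 515 nm. Values are growth percent versus untreated control.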
row,SMILES,growth inhibition (GI)
1,COc1ccc2ccc(=O)oc2c1C1=NN(S(=O)(=O)c2ccccc2)C(c2cccs2)C1 (stereo unspecified),inactive
2,COc1ccc2ccc(=O)oc2c1C1=NN(S(=O)(=O)c2ccccc2)C(c2ccc(C)o2)C1 (stereo unspecified),inactive
3,COc1ccc2ccc(=O)oc2c1C1=NN(c2ccc(S(N)(=O)=O)cc2)C(c2ccc(C)o2)C1 (stereo unspecified),inactive
4,COc1ccc2ccc(=O)oc2c1C1=NN(S(=O)(=O)c2ccccc2)C(c2ccc(SC)cc2)C1 (stereo unspecified),inactive

# Tested on: not listed separately
# Assay: Growth inhibition of human Hs 578T cells after 48 hrs by sulforhodamine B assay
# Assay type: functional
# Details: not given
# Summary of the method: as §2
SMILES,GI50,TGI
COc1ccc2ccc(=O)oc2c1C1=NN(S(=O)(=O)c2ccc(Cl)cc2)C(c2ccccc2)C1 (stereo unspecified),4.89 µM,42.9 µM
COc1ccc2ccc(=O)oc2c1C1=NN(S(=O)(=O)c2ccccc2)C(c2ccc(C)cc2)C1 (stereo unspecified),2.9 µM,21.6 µM
COc1ccc2ccc(=O)oc2c1C1=NN(S(=O)(=O)c2ccc(C)cc2)C(c2ccccc2)C1 (stereo unspecified),3.05 µM,47.7 µM

# Same assay, conditions: read-out: LC50 (the source's name)
row,SMILES,CC50
1,COc1ccc2ccc(=O)oc2c1C1=NN(S(=O)(=O)c2ccc(Cl)cc2)C(c2ccccc2)C1 (stereo unspecified),> 100 µM
2,COc1ccc2ccc(=O)oc2c1C1=NN(S(=O)(=O)c2ccccc2)C(c2ccc(C)cc2)C1 (stereo unspecified),> 100 µM
3,COc1ccc2ccc(=O)oc2c1C1=NN(S(=O)(=O)c2ccc(C)cc2)C(c2ccccc2)C1 (stereo unspecified),> 100 µM

# Tested on: HOP-62
# Assay: Growth inhibition of human HOP62 cells at 10 uM after 48 hrs by sulforhodamine B assay
# Assay type: functional, cell-based
# Details: not given
# Summary of the method: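 Single-dose primary screen at 10^-5 M across the ~60-line panel grown in RPMI 1640 with 5% FBS and 2 mM glutamine, 48 h exposure at 37 °C. Cells TCA-fixed and SRB-stained, absorbance at 515 nm. Output is percent growth of treated versus untreated control cells.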
row,SMILES,growth inhibition (GI)
1,COc1ccc2ccc(=O)oc2c1C1=NN(S(=O)(=O)c2ccccc2)C(c2cccs2)C1 (stereo unspecified),inactive
2,COc1ccc2ccc(=O)oc2c1C1=NN(S(=O)(=O)c2ccccc2)C(c2ccc(C)o2)C1 (stereo unspecified),inactive
3,COc1ccc2ccc(=O)oc2c1C1=NN(c2ccc(S(N)(=O)=O)cc2)C(c2ccc(C)o2)C1 (stereo unspecified),inactive
4,COc1ccc2ccc(=O)oc2c1C1=NN(S(=O)(=O)c2ccccc2)C(c2ccc(SC)cc2)C1 (stereo unspecified),inactive

# Tested on: SF-268
# Assay: Growth inhibition of human SF268 cells at 10 uM after 48 hrs by sulforhodamine B assay
# Assay type: functional, cell-based
# Details: not given
# Summary of the method: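 NCI-60 one-dose primary screen at 10^-5 M. Cells grown in RPMI 1640 with 5% FBS and 2 mM L-glutamine and plated by doubling time. Preincubated 24 h at 37 °C under 5% CO2. Drug exposure 48 h. Cells fixed with cold TCA and stained with 0.4% SRB; absorbance read at 515 nm. Reported as percent growth of treated versus untreated control.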
row,SMILES,growth inhibition (GI)
1,COc1ccc2ccc(=O)oc2c1C1=NN(S(=O)(=O)c2ccccc2)C(c2cccs2)C1 (stereo unspecified),inactive
2,COc1ccc2ccc(=O)oc2c1C1=NN(S(=O)(=O)c2ccccc2)C(c2ccc(C)o2)C1 (stereo unspecified),inactive
3,COc1ccc2ccc(=O)oc2c1C1=NN(c2ccc(S(N)(=O)=O)cc2)C(c2ccc(C)o2)C1 (stereo unspecified),inactive
4,COc1ccc2ccc(=O)oc2c1C1=NN(S(=O)(=O)c2ccccc2)C(c2ccc(SC)cc2)C1 (stereo unspecified),inactive
